Measured values taken from ChEMBL document CHEMBL1145762, “Antiplatelet activity of synthetic pyrrolo-benzylisoquinolines” (Bioorg Med Chem Lett, 2003).

How the values were obtained:
Assay type in all cases: functional, organism-based
[1] = species: Homo sapiens; assay: Antiplatelet aggregation (collagen-induced) activity at a concentration of 10 ug/mL
Method in brief: (§1)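 Platelets preincubated with test compound, aspirin or DMSO (0.5%, control) at 37 °C for 3 min, then aggregation inducer added (arachidonic acid, collagen, PAF or thrombin). IC50 values given as means ± S.E. (n=3).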

[2] = species: Homo sapiens; assay: Antiplatelet aggregation (platelet activating factor-induced) activity at a concentration of 2 ng/mL; method in brief: as §1
[3] = species: Homo sapiens; assay: Antiplatelet aggregation (thrombin-induced) activity at a concentration of 0.1 U; method in brief: as §1
[4] = species: Homo sapiens; assay: Inhibitory activity against arachidonic acid-induced platelet aggregation at a concentration of 100 uM was determined; method in brief: as §1

Row | Compound | IC50 [1] | IC50 [2] | IC50 [3] | IC50 [4]
1 | COc1cc2c(cc1OC)C1=C(c3ccc(Cl)cc3)C(=O)C(=O)N1CC2 | 30 µM | 84.8 µM | > 100 µM | 52.8 µM
2 | COc1cc2c(cc1OC)C1=C(c3ccccc3Cl)C(=O)C(=O)N1CC2 | 44.9 µM | > 100 µM | > 100 µM | 78.3 µM
3 | COc1cc2c(cc1OC)C1=C(c3ccc(Br)cc3)C(=O)C(=O)N1CC2 | 29.8 µM | > 100 µM | > 100 µM | 72.7 µM
4 | COc1cc2c(cc1OC)C1=C(c3ccccc3Br)C(=O)C(=O)N1CC2 | 39.8 µM | > 100 µM | > 100 µM | > 100 µM
5 | COc1cc2c(cc1OC)C1=C(c3cccc(Br)c3)C(=O)C(=O)N1CC2 | 23.3 µM | > 100 µM | > 100 µM | 45.5 µM
6 | COc1cc2c(cc1OC)C1=C(c3cccc(Cl)c3)C(=O)C(=O)N1CC2 | 37.5 µM | > 100 µM | > 100 µM | 53.8 µM
7 | COc1cccc(C2=C3c4cc(OC)c(OC)cc4CCN3C(=O)C2=O)c1 | 6.1 µM | > 100 µM | > 100 µM | 21 µM
8 | COc1ccc(C2=C3c4cc(OC)c(OC)cc4CCN3C(=O)C2=O)cc1 | 9.15 µM | 33.2 µM | 30.7 µM | 15.2 µM
9 | COc1cc2c(cc1OC)C1=C(c3ccccc3OC)C(=O)C(=O)N1CC2 | 35.8 µM | > 100 µM | > 100 µM | 65.5 µM
10 | CC(=O)Oc1ccccc1C(=O)O [ASPIRIN] | 22.4 µM | > 100 µM | > 100 µM | 44.6 µM
